This is an account of results in publication PMC5768141 (Journal of natural products, 2017).

Data set [1] deals with OVCAR3 cells. Description: Cell cycle assay. The class given is cell-based, human. Conditions: OVCAR3, 72 h.
Data set [2] has as its system OVSAHO cells. Kind of data set: Immunoblot analysis with densitometry. The class given is cell-based, human. As to conditions: for ERK activation (phosphorylated ERK): 100 nM; for p21 protein expression: western blot; for Cleaved PARP expression level: western blot densitometry.
Data set [3] concerns MOE^LOW murine oviductal epithelial cells. Description: Cell viability assay. Type of data set: cell-based. Conditions: Mus musculus, 72 h, read-out: IC50 against MOE^LOW.
A further data set deals with hERG channels. Conditions: cited from earlier work.
Data set [4] relates to MOE^HIGH murine oviductal epithelial cells. Description: Cell viability assay. Type of data set: cell-based. Conditions: Mus musculus, 72 h, read-out: IC50 against MOE^HIGH.
Data set [5] has as its system OVCAR3 cells. Description: Immunoblot analysis with densitometry. Type of data set: cell-based, human. Conditions: for ERK activation (phosphorylated ERK) / p53 expression: OVCAR3, 100 nM; for p53 expression: 72 h; for Bcl-xL expression / Cleaved PARP level / Cleaved caspase 3 level / Mcl-1 expression / p21 protein expression: OVCAR3, western blot densitometry. The method, boiled down: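 OVCAR3 cells exposed to test compound (100 nM, 72 h). Lysed in RIPA buffer on ice for 15 min, then spun at 14,000 g, 4 °C, 15 min. Protein quantified by BCA; 25 μg per lane run on SDS-PAGE and transferred to PVDF. Blocked in 5% milk/TBST for 1 h at RT, primary antibody overnight at 4 °C, secondary 30 min. Chemiluminescent detection, ImageJ densitometry, n = 3.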

In the next data set the test system is OVCA432 cells. Description: Immunoblot analysis. The class given is cell-based, human.
The subject of data set [6] is OVCAR3 cells. Kind of data set: Soft agar colony formation assay. As to conditions: OVCAR3, 21 days, vs DMSO control. Type of data set: cell-based, human. The method, boiled down:
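OVCAR3 cells, cultured in RPMI 1640 with 10% FBS, were suspended at 1.5 × 10^4 cells in 0.35% w/v top agar over a 0.5% w/v base agar layer. They were grown 21 days with the medium changed every three days. Colonies were imaged by microscopy and counted by image analysis. Three biological replicates.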

The subject of the next data set is OVCAR8 cells. Description: Cell viability assay. Type of data set: cell-based. As to conditions: Homo sapiens, OVCAR-8, 72 h, read-out: IC50 against OVCAR8.
The subject of another data set is KB nasopharyngeal cells. Conditions: cited from earlier work.
Data set [7] deals with OVSAHO cells. Kind of data set: Soft agar colony formation assay. Conditions: 21 days, vs DMSO control. The class given is cell-based, human. The method, boiled down: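 OVSAHO cells (1.5 × 104) suspended in 0.35% w/v agar over a 0.5% w/v base agar layer, with test compound or solvent control. Grown 21 days with medium changed every three days. Colonies imaged by microscopy and counted by image analysis; three biological replicates.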

The test system of data set [8] is OVCAR3 cells. Description: Clonogenic assay. Type of data set: cell-based, human. Conditions: OVCAR3, 21 days, treated every three days. In short, it runs like this:
(§1)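 Cells in RPMI 1640 with 10% FBS were plated at 200 cells per 60 mm dish and grown 21 days. Test compound or solvent control was given every three days. Colonies were fixed with 4% (w/v) paraformaldehyde, stained with 0.04% (w/v) crystal violet for 30 min at room temperature, imaged and counted by image analysis. Three biological replicates.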

The subject of another data set is HT-29 colon cancer cells. As to conditions: cited from earlier work.
Data set [9] concerns normal human colon CCD-112CoN cells. Conditions: cited from earlier work.
Data set [10] deals with normal human peripheral blood mononuclear cells. As to conditions: cited from earlier work.
The test system of data set [11] is OVSAHO cells. Description: Clonogenic assay. The class given is cell-based, human. As to conditions: 21 days, treated every three days. The method, boiled down:
as §1

The subject of data set [12] is MDA-MB-231 breast cancer cells. As to conditions: cited from earlier work.
The test system of data set [13] is OVCAR3 ovarian cancer cells. As to conditions: cited from earlier work.
In data set [14] the test system is OVCAR3 human ovarian cancer cells. Description: Cell viability assay. Type of data set: cell-based. Conditions: OVCAR-3, 72 h, read-out: IC50 against OVCAR3.
Data set [15] concerns Na^+/K^+-ATPase (adenosine 5′-triphosphatase from porcine cerebral cortex). Description: Na^+/K^+-ATPase activity assay. Type of data set: biochemical. Conditions: various concentrations, 15 min at 37 °C. The method, boiled down:
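The Na+/K+-ATPase from porcine cerebral cortex, in assay buffer, was mixed with DMSO or test compound in DMSO, and ATP was added to start the reaction. After 15 min at 37 °C, ADP-Glo reagent stopped the reaction and depleted ATP over 40 min at room temperature. Detection reagent then converted ADP to ATP over 60 min, and ATP was read by luciferin/luciferase luminescence.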

Some results are limits rather than exact numbers.

As for `C[C@H]1O[C@@H](O[C@H]2[C@@H](O)C[C@H](O[C@H]3[C@@H](O)C[C@H](O[C@H]4CC[C@@]5(C)[C@H](CC[C@@H]6[C@@H]5CC[C@]5(C)[C@@H](C7=CC(=O)OC7)CC[C@]65O)C4)O[C@@H]3C)O[C@@H]2C)C[C@H](O)[C@@H]1O` [digitoxin, reference compound], in the data set with OVCAR3 cells [1], the Cell cycle distribution entry was “accumulation of cells in the G2/M phase”. Also, in the data set with OVSAHO cells [2], the “ERK activation (phosphorylated ERK)” value was “induced activation of ERK”, the p21 protein expression entry was “significant increase in p21 expression” and the “Cleaved PARP expression level” value is given as “higher than the levels in control cells”. For the same compound, in data set [3], the IC50 is over 50 µM. Further, the “Interaction with hERG channels and hERG trafficking” value in the data set with hERG channels is “reported to interact with hERG channels and hERG trafficking”. The IC50 in data set [4] was over 50 µM. In addition, in the data set with OVCAR3 cells [5], the “ERK activation (phosphorylated ERK)” value was “induced activation of ERK”, the p53 expression entry was “disappearance of p53”, the Bcl-xL expression entry is recorded as “decrease in Bcl-xL after treatment was not statistically significant” and the “Cleaved PARP level” value is “significantly higher levels of cleaved PARP”. Further, in the data set on OVCAR3 cells [5], the “Cleaved caspase 3 level” value is given as “significant increase in cleaved caspase 3”, the Mcl-1 expression result was “expressed less Mcl-1 than control cells” and the p21 protein expression entry was “expressed more p21 protein than the control”. The p53 expression result in the data set on OVCA432 cells is on record as “decreased expression of p53”.

Take `CO[C@H]1[C@H](O[C@H]2CC[C@]3(C=O)[C@H]4CC[C@]5(C)[C@@H](C6=CC(=O)OC6)CC[C@]5(O)[C@@H]4CC[C@]3(O)C2)O[C@H](C)[C@H](O)[C@@H]1OC` [(+)-strebloside, (+)-Strebloside]: the Cell cycle distribution result with OVCAR3 cells [1] is recorded as “induced an accumulation of cells in the G2/M phase”. The “Soft agar colony formation (anchorage-independent growth)” value in the data set on OVCAR3 cells [6] is “formed significantly less soft agar colonies than a DMSO control”; in the data set on OVSAHO cells [7] it was “no difference was detected”. Also, the “ERK activation (phosphorylated ERK)” value in the data set on OVSAHO cells [2] and in the data set on OVCAR3 cells [5] was “induced activation of ERK” in each case. Besides, the results for the p21 protein expression result with OVSAHO cells [2] and in the data set on OVCAR3 cells [5] were “significant increase in p21 expression” and “expressed more p21 protein than the control”, respectively. The “Cleaved PARP expression level” value with OVSAHO cells [2] was “higher than the levels in control cells”. Moreover, the IC50 with OVCAR8 cells was 0.0911 µM; in data set [3] it was over 50 µM; in data set [4], over 50 µM; in data set [14], 0.134 µM. Also, the Cytotoxicity result in the data set with KB nasopharyngeal cells and with HT-29 colon cancer cells was “potent cytotoxicity” each time. The 2D colony formation result in the data set on OVCAR3 cells [8] and in the data set with OVSAHO cells [11] was “neither OVCAR3 nor OVSAHO cells formed colonies” in each case. For the same compound, the “Toxicity compared with digoxin” value in data set [9] and in data set [10] was “not as toxic as digoxin” in each case. The p53 expression result in the data set on OVCAR3 cells [5] is listed as “disappearance of p53”; with OVCA432 cells, “decreased expression of p53”. Moreover, the Bcl-xL expression result in the data set on OVCAR3 cells [5] was “decrease in Bcl-xL after treatment was not statistically significant”. Besides, the “Cleaved PARP level” value with OVCAR3 cells [5] is “significantly higher levels of cleaved PARP”. In the data set with OVCAR3 cells [5], the “Cleaved caspase 3 level” value is “significant increase in cleaved caspase 3”. Besides, in the data set on OVCAR3 cells [5], the Mcl-1 expression result was “expressed less Mcl-1 than control cells”. Also, the “In vivo potency in hollow fiber assay” value in [12] and in [13] was “significant potency in vivo” throughout. The “Inhibition of Na^+/K^+-ATPase activity” value in data set [15] is reported as “inhibited Na^+/K^+-ATPase activity in a concentration-dependent manner”.
